In ChEMBL document CHEMBL1138326, “Structure-based design, synthesis, and biological evaluation of indomethacin derivatives as cyclooxygenase-2 inhibiting nitric oxide donors” (J Med Chem, 2007):
Active and inactive are the calls of the source. The rule behind the calls is not given here.

Assays:
[1] = target: T1, Prostaglandin G/H synthase 1 (Homo sapiens, UniProt P23219); experiment: Inhibition of COX1 in human whole blood assessed as effect on A23187-induced thromboxane B2 production at 30 uM relative to control; values are per cent of control
[2] = target: T2, Prostaglandin G/H synthase 2 (Homo sapiens) (UniProt P35354); experiment: Inhibition of COX2 in human whole blood assessed as effect on LPS-induced thromboxane B2 production at 30 uM relative to control; values are per cent of control
T2 sequence (whole entry): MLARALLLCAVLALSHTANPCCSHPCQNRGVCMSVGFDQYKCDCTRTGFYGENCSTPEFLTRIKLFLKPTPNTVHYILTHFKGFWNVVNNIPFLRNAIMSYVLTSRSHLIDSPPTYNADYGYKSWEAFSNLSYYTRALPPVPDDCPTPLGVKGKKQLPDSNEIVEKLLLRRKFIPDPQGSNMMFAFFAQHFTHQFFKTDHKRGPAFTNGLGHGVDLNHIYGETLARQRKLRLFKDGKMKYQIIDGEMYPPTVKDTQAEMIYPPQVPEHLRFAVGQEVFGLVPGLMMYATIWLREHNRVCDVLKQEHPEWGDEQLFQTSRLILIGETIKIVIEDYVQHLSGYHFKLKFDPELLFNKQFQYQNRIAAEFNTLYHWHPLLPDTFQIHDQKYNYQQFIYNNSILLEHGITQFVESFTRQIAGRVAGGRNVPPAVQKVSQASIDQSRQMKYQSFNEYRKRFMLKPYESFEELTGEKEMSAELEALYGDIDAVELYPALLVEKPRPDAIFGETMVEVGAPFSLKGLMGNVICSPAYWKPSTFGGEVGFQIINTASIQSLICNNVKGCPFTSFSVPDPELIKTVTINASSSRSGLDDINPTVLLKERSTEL

[3] = target: T1, Prostaglandin G/H synthase 1; experiment: Inhibition of COX1 in human whole blood assessed as effect on A23187-induced thromboxane B2 production at 10 uM relative to control; values are per cent of control
Rattus norvegicus [4] = experiment: Antiinflammatory activity against Sprague-Dawley rat carrageenan air-pouch model assessed as reduction of prostaglandin E2 at 45 umol/kg, po; type: functional; design: scale not given: the % may be the effect or the level left
Outline: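 Air pouches raised by sc injection of 20 mL sterile air (day -6) plus 10 mL on day -3; rats fasted 18 h. Compound suspended in 0.5% methocel given orally 1 h before intrapouch carrageenan (1 mL of 1.0% in saline). Exudate collected 4 h later after PBS/heparin lavage; PGE2 by enzyme immunoassay. Means ± SEM, n = 6–22; ANOVA with Dunnett's test vs vehicle.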

Rattus norvegicus [5] = experiment: Gastric sparing effect in Sprague-Dawley rat assessed as reduction of aspirin-induced gastric damage at 45 umol/kg, po; type: ADME, organism-based, Stomach; design: scale not given: the % may be the effect or the level left; conditions: in vivo
Outline: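 Aspirin (25 mg/kg, in 1.0% methocel) gavaged at 1.0 mL/kg; test compound in 0.5% methocel gavaged 2 min later. Rats killed after 3 h and stomachs scored as summed hemorrhagic lesion lengths. Six groups, 3–11 rats each; ANOVA with Newman-Keuls test.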

[6] = target: T1, Prostaglandin G/H synthase 1; experiment: Inhibition of COX1 in human whole blood assessed as effect on A23187-induced thromboxane B2 production; type: tissue-based
[7] = target: T1, Prostaglandin G/H synthase 1; experiment: Inhibition of COX1 in human whole blood assessed as effect on A23187-induced thromboxane B2 production at 1 uM relative to control; values are per cent of control
[8] = target: T1, Prostaglandin G/H synthase 1; experiment: Inhibition of COX1 in human whole blood assessed as effect on A23187-induced thromboxane B2 production at 3 uM relative to control; values are per cent of control
Homo sapiens = species: Homo sapiens; experiment: Selectivity for human COX2 over human COX1
Rattus norvegicus [9] = experiment: Toxicity in Sprague-Dawley rat assessed as reduction of gastric lesion score at 45 umol/kg, po; type: organism-based, Stomach; design: scale not given: the % may be the effect or the level left; conditions: in vivo
Outline: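 Rats fasted 18 h; compound homogenized in 0.5% methocel and gavaged at 1 mL/kg. Killed 3 h after dosing. Stomach opened along the greater curvature and photographed. Hemorrhagic lesion lengths scored blind and summed as the total lesion score. Means ± SEM, 4–12 animals; ANOVA with Dunnett's test.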

Rattus norvegicus [10] = experiment: Antiinflammatory activity against intrapouch dosed Sprague-Dawley rat carrageenan air-pouch model assessed as reduction of prostaglandin E2 at 45 umol/kg; type: functional; design: scale not given: the % may be the effect or the level left
Outline: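 Air pouch made with 20 mL sterile air sc on day -6 and 10 mL more on day -3; rats fasted 18 h. Compound in 0.5% methocel injected into the pouch 1 h before carrageenan (1 mL of 1.0% in saline). After 4 h, exudate recovered with PBS/heparin and assayed for PGE2 by enzyme immunoassay.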

[11] = target: T1, Prostaglandin G/H synthase 1; experiment: Inhibition of COX1 in human whole blood assessed as effect on A23187-induced thromboxane B2 production at 100 uM relative to control; values are per cent of control
Rattus norvegicus [12] = experiment: Increase in nitrite plus nitrate levels in Sprague-Dawley rat at 45 umol/kg, po; type: functional, organism-based
Outline: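 Plasma taken by cardiac puncture 4 h after oral dosing (0.5% methylcellulose vehicle), at the end of the air-pouch experiment. Total NOx (nitrite plus nitrate) measured with a fluorometric kit. Means ± SEM, n = 3; ANOVA with Dunnett's test vs vehicle.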

[13] = target: T2, Prostaglandin G/H synthase 2 (Homo sapiens); experiment: Inhibition of COX2 in human whole blood assessed as effect on LPS-induced thromboxane B2 production at 100 uM relative to control; values are per cent of control

T1 sequence (P23219 whole entry): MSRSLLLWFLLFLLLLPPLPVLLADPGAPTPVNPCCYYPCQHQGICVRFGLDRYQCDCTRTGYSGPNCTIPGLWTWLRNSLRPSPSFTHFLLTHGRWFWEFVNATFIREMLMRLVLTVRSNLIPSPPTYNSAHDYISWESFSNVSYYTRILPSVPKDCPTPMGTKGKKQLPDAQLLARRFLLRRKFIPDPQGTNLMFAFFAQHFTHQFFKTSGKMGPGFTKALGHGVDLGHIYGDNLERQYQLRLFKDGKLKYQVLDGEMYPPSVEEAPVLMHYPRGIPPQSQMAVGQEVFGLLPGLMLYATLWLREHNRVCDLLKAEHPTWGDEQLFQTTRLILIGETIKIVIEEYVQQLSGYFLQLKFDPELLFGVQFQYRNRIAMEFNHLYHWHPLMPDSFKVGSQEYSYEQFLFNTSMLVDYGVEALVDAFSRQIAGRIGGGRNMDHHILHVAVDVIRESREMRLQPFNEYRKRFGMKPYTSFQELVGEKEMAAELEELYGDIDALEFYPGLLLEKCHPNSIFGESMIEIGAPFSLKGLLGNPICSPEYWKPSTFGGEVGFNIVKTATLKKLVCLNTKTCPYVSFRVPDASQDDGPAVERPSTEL

| residual activity [1] [%] | residual activity [2] [%] | residual activity [3] [%] | IC50 [6] [µM] | residual activity [7] [%] | residual activity [8] [%] | Ratio IC50 (Homo sapiens) | residual activity [11] [%] | residual activity [13] [%] | Compound | Activity (Rattus norvegicus [4]) [%] | Activity (Rattus norvegicus [5]) [%] | Activity (Rattus norvegicus [9]) [%] | Activity (Rattus norvegicus [10]) [%] | Activity (Rattus norvegicus [12]) |
| --- | --- | --- | --- | --- | --- | --- | --- | --- | --- | --- | --- | --- | --- | --- |
| 7 | 1 | 31 | 6 | 77 | 65 | 5 | 0 | – | COc1ccc2c(c1)c(CC(=O)NCCCO[N+](=O)[O-])c(C)n2C(=O)c1ccc(Cl)cc1 | 71 | 85 | 98 | 99 | Active |
| 11 | 0 | 37 | 3.3 | 91 | 46 | – | 6 | – | COc1ccc2c(c1)c(CC(=O)NCCCO)c(C)n2C(=O)c1ccc(Cl)cc1 | 85 | – | 98 | 97 | – |
| 41 | 3 | 70 | 15.9 | 98 | 72 | – | 13 | 0 | COc1cc2c(CC(=O)NCCCO[N+](=O)[O-])c(C)n(C(=O)c3ccc(Cl)cc3)c2cc1Cl | – | – | – | – | – |
